Screening results from PubChem BioAssay.
Only some compounds are listed: those with a hit (about 1.4% of all), similar ones and a draw of the others.
RTF Ca sens inh = cardiac RTF calcium desensitization | 0.12% of 340,000 active | inhibition, % at 7.15 µM | IANBD-labeled cardiac RTF, Ca2+ fluorescence | P19429+P45379;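 active = inhibition above the mean inhibition of all tested compounds plus 3 SD, cut at about 17% in these data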;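 note: assay run at fixed EC70 calcium of 1.6 mM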
CRFR2-BP ag = agonists of human CRF-binding protein/CRF-R2 receptor complex | HEK293 CRF-R2/CRF-BP, calcium dye fluorescence (FLIPR); percent of saturating CRF peptide response | 0.46% of 350,000 active | activation, % at 13.2 µM | AID 588473;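 active = activation of at least 50%, plus an integration ratio under a set limit after plate pattern correction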;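 note: plate controls were neutral control wells without compound for no effect and CRF at EC100 for full effect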
Tn6 DDE FP = disrupts Tn6 cyclic peptide binding to fibrin D-Dimer-E complex | Fibrin DD(E) TRITC-Tn6 fluorescence polarization displacement | inhibition, % at 8.3 µM | 0.21% of 370,000 active | AID 720509;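 active = inhibition above a per-campaign cutoff: mean of compounds within control limits plus 3 SD, cut at about 15% in these data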;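 note: 0% = median of all compound wells on the plate and 100% = blocking peptide control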
Target sequence (P02675 whole entry, looked up): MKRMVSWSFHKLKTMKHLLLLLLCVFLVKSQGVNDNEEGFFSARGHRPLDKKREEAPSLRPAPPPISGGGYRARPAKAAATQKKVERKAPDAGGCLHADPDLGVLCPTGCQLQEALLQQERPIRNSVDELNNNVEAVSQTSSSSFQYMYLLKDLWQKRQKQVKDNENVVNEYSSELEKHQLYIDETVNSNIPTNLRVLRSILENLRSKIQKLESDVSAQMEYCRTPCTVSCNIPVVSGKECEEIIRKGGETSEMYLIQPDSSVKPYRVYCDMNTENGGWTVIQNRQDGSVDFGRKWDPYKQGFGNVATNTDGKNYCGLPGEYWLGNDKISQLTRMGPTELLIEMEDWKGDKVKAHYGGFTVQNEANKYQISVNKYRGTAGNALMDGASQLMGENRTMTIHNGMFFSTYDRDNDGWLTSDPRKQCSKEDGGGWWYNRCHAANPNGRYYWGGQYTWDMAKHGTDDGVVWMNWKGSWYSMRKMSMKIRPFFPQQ
DDE Tn7 FP inh = inhibitors of Tn7 peptide binding to human fibrin DD(E); AID 720508; FP displacement of FITC-Tn7 peptide from fibrin DD(E); 0% = median of compound wells per plate; P02675; inhibition, % at 8.3 µM; 0.13% of 370,000 active;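 active = inhibition above the mean of compounds falling within the control limits plus 3 SD of them, cut at about 14% in these data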;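 note: 0% = plate median of compound wells and 100% = 10 µM Aha-Tn7 peptide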
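system = human fibrin DD(E) protein | quantity = DD(E) 2 µM final | medium = Tris/NaCl/CaCl2 buffer, pH 7.8 | also added = labelled Tn7 tracer, 0.1 µM | compound dosing = single point at 8.3 µM | timing = compound with protein 10 min, then 3 h after probe, room temperature | signal = FP measurement | benchmarks = Aha-Tn7 high control | repeats = one replicate per compound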
cardiac RTF act = cardiac RTF calcium sensitization | IANBD-labeled TnC RTF fluorescence at EC20 calcium; 0% EC20 calcium, 100% full calcium | activation, % at 7.2 µM | 0.24% of 340,000 active | AID 493008;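 active = activation above the mean over all tested compounds plus 3 SD, cut at about 30% in these data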;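 note: rise in fluorescence read as greater calcium sensitivity of cardiac thin filaments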
CRFBP-R2 block = blocks CRF-induced signaling of the CRF-BP/CRF-R2 complex | HEK293 CRF-R2/CRF-BP, CRF-induced calcium fluorescence | AID 588475 | inhibition, % at 11.8 µM | 0.59% of 350,000 active;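 active = inhibition of the ligand-induced calcium signal above about 50% at the single tested concentration, limit read from the data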
Numbers without * were called inactive.

`CC1CCN(C(=O)c2[nH]cnc2C(=O)N[C@@H](C)C(=O)OC(C)(C)C)CC1` gave RTF Ca sens inh -13.3, CRFR2-BP ag 26.3, Tn6 DDE FP -3.4, DDE Tn7 FP inh 4.9, cardiac RTF act -7.8 and CRFBP-R2 block 54.2*.
Cc1ccc(S(=O)(=O)N2CCN(c3ncnc4scc(-c5ccccc5)c34)CC2)cc1 was read as RTF Ca sens inh -6.8, CRFR2-BP ag 126.5*, Tn6 DDE FP -1.1, DDE Tn7 FP inh 3.2, cardiac RTF act 2.9 and CRFBP-R2 block -103.5.
`Cc1ccnc(SCc2cc(=O)c(OC(=O)c3ccc([N+](=O)[O-])cc3)co2)n1` gave Tn6 DDE FP 0.8 and DDE Tn7 FP inh 1.1.
For O=C(Nc1ccccc1)Nc1nc2ncccn2c1-c1ccc(F)cc1 the results were Tn6 DDE FP 4.0 and DDE Tn7 FP inh -4.4.
COC(=O)C1=C(C)N(Cc2ccccc2C(F)(F)F)C(=NCC2CC2)NC1c1ccc(C(F)(F)F)cc1 (stereo not given) was read as Tn6 DDE FP -0.2 and DDE Tn7 FP inh 2.7.
`CCCCCCCCN1C(=O)[C@H](CC(=O)NCCC(C)C)C[C@@]2(C(=O)OCC)CCCC=C12` gave Tn6 DDE FP -1.6 and DDE Tn7 FP inh 4.4.
Screening O=c1c2cc(Br)ccc2nc(-c2cccc(C(F)(F)F)c2)n1O returned RTF Ca sens inh -11.3, CRFR2-BP ag 148.4*, Tn6 DDE FP -2.7, DDE Tn7 FP inh 5.3, cardiac RTF act -0.7 and CRFBP-R2 block 33.0.
CC(C)(CNC(=O)c1cc(Cl)c(O)c(Cl)c1)N1CCCCC1 was read as RTF Ca sens inh -4.5, CRFR2-BP ag -3.2, Tn6 DDE FP 9.0, DDE Tn7 FP inh -3.0, cardiac RTF act -7.6 and CRFBP-R2 block 55.4*.
CCOc1ccc(NS(=O)(=O)c2ccc(C(=O)NCC(c3cccs3)N3CCOCC3)cc2)cc1 (stereo not given) was read as RTF Ca sens inh -10.3, CRFR2-BP ag 60.5*, Tn6 DDE FP -7.9, DDE Tn7 FP inh 2.1, cardiac RTF act -6.9 and CRFBP-R2 block -32.9.
Screening CCCCCC(=O)N1C[C@H](n2cc(COC(=O)c3ccccc3)nn2)[C@@H](O)C[C@@H]1c1ccc(Cl)cc1 returned CRFR2-BP ag 1.4, Tn6 DDE FP -6.1, DDE Tn7 FP inh 0.2 and CRFBP-R2 block -9.9.
Cc1ccc(OCC(=O)Nc2ccc([N+](=O)[O-])cn2)cc1C was read as RTF Ca sens inh 0.1, CRFR2-BP ag 6.4, Tn6 DDE FP 6.4, DDE Tn7 FP inh -12.6, cardiac RTF act -2.9 and CRFBP-R2 block 51.5*.
Screening Cc1nc2ccccc2n2c(O)c(CC(=O)O)cc12 returned RTF Ca sens inh -197.1, CRFR2-BP ag 88.8*, Tn6 DDE FP 7.0, DDE Tn7 FP inh 1.0, cardiac RTF act 125.2* and CRFBP-R2 block -62.3.
Cc1ccccc1N(CC(=O)N1CCN(Cc2ccccc2)CC1)S(C)(=O)=O was read as CRFR2-BP ag 5.2, Tn6 DDE FP 1.4, DDE Tn7 FP inh 3.0 and CRFBP-R2 block 70.3*.
`COc1cc(/C=C2\SC(=O)N(CC(=O)Nc3ccccc3F)C2=O)cc(Cl)c1O` gave RTF Ca sens inh -2.6, CRFR2-BP ag 169.2*, Tn6 DDE FP 1.5, DDE Tn7 FP inh 6.4, cardiac RTF act -0.8 and CRFBP-R2 block -150.2.
Screening COc1ccc(N=Nc2[nH]c3ccc(C)cc3c2O)cc1 returned RTF Ca sens inh -3.4, CRFR2-BP ag -2.5, Tn6 DDE FP 2.0, DDE Tn7 FP inh 0.7, cardiac RTF act 5.4 and CRFBP-R2 block 14.9.
For Cc1cccc(C)c1N1CCN(C(=O)c2ccc3c(c2)OCO3)CC1 the results were RTF Ca sens inh 1.2, CRFR2-BP ag -0.1, Tn6 DDE FP 2.1, DDE Tn7 FP inh -8.1, cardiac RTF act -2.8 and CRFBP-R2 block 61.1*.
C[C@@H]1[C@H](O)[C@@H](C)/C=C/C=C/C=C/C=C/C=C/C=C/C=C/[C@H](OC2O[C@H](C)[C@@H](O)[C@H](N)[C@@H]2O)C[C@@H]2O[C@](O)(C[C@@H](O)C[C@@H](O)[C@H](O)CC[C@@H](O)C[C@@H](O)CC(=O)O[C@H]1C)C[C@H](O)[C@H]2C(=O)O (stereo not given in full) was read as Tn6 DDE FP -2.0 and DDE Tn7 FP inh 0.1.
O=C1CC(O)(C(F)F)Oc2ccc3ccccc3c21 (stereo not given) was read as RTF Ca sens inh -5.4, CRFR2-BP ag -5.4, Tn6 DDE FP -2.7, DDE Tn7 FP inh -9.2, cardiac RTF act 1.2 and CRFBP-R2 block -5.2.
For O=C(NCCO)[C@H](Cc1ccccc1)NC1(C(=O)NCCc2c[nH]c3ccccc23)CCCCC1 the results were Tn6 DDE FP 4.9 and DDE Tn7 FP inh 2.2.
For CC1C/C(=N\NC(=O)c2cccnc2)CC(C)(C)C1 (stereo not given) the results were RTF Ca sens inh -3.1, CRFR2-BP ag 0.3, Tn6 DDE FP -3.8, DDE Tn7 FP inh -0.3, cardiac RTF act -0.1 and CRFBP-R2 block -0.6.
Screening Cc1cc(C(=O)CSc2nnc(Cc3ccccc3)o2)c(C)n1Cc1ccc2c(c1)OCO2 returned RTF Ca sens inh -7.5, CRFR2-BP ag -0.2, Tn6 DDE FP -1.9, DDE Tn7 FP inh -11.4, cardiac RTF act -1.9 and CRFBP-R2 block 10.7.
Screening Cc1ccccc1C(=O)N1CCC(C(=O)NC2CCCCCC2)CC1 returned RTF Ca sens inh -2.8, CRFR2-BP ag -0.5, Tn6 DDE FP -0.7, DDE Tn7 FP inh -5.0, cardiac RTF act -6.4 and CRFBP-R2 block -5.8.
CCC(NC(=O)c1ccc2c(c1)c(C)c(C)n2Cc1ccc(Cl)cc1)c1ccccc1 (stereo not given) was read as Tn6 DDE FP -11.7 and DDE Tn7 FP inh 4.8.
Screening CCN1CCCSC1=S returned Tn6 DDE FP -2.3 and DDE Tn7 FP inh 3.9.
For O=C(c1ccccc1)c1nn(-c2ccc(Cl)cc2)cc1C(=O)c1cc2ccccc2oc1=O the results were RTF Ca sens inh -4.5, CRFR2-BP ag 9.1, Tn6 DDE FP -1.6, DDE Tn7 FP inh 0.8, cardiac RTF act -0.9 and CRFBP-R2 block 100.6*.
`CCOC(=O)N1CCc2c(sc(NC(=O)c3ccc(S(=O)(=O)N4CCCC4)cc3)c2C#N)C1` gave RTF Ca sens inh -5.8, CRFR2-BP ag 2.3, Tn6 DDE FP -3.4, DDE Tn7 FP inh -2.6, cardiac RTF act 7.7 and CRFBP-R2 block -0.4.
Screening Cc1ccc2nc(SCC(=O)N3CCOCC3)[nH]c2c1 returned RTF Ca sens inh -7.5, CRFR2-BP ag -2.0, Tn6 DDE FP -11.7, DDE Tn7 FP inh 8.5, cardiac RTF act 3.5 and CRFBP-R2 block 78.1*.
Screening CCCn1c(=N)c(S(=O)(=O)c2ccccc2)cc2c(=O)n3ccccc3nc21 returned RTF Ca sens inh -3.3, CRFR2-BP ag -4.2, Tn6 DDE FP -4.2, DDE Tn7 FP inh -2.5, cardiac RTF act 1.0 and CRFBP-R2 block 110.3*.
`COc1cc2c3nnc(-c4ccccc4)c-3cn(Cc3ccc(F)cc3)c2cc1OC` gave RTF Ca sens inh -3.2, CRFR2-BP ag 11.7, Tn6 DDE FP -0.1, DDE Tn7 FP inh -2.5, cardiac RTF act -3.9 and CRFBP-R2 block -7.2.
